TRPML3 agonist: activates the human TRPML3 channel; Q8TDD5; HEK293 TRPML3-YFP, Fluo-8 calcium fluorescence; 100% = the carbachol control signal; activation, % at 3 µM; 220,000 tested, 0.29% active; AID 1448;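 active means activation above its plate's cutoff, the mean activation of the plate's test wells plus 3 SD, cut at about 12% in these data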;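 further: 0% = DMSO only wells and 100% = carbachol wells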
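Test system: HEK293 cells stably carrying human TRPML3-YFP; Doses: single dose, 3 µM final nominal compound, 0.3% DMSO final; Schedule: dye loading 1 h 37 °C then 30 min ambient, 125 s read; Technique: Fluo-8 calcium fluorescence; Benchmarks: high control carbachol 87 µM, low control DMSO.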
TRPN1 ag: activates the zebrafish TRPN1 channel; HEK293 zebrafish TRPN1-YFP, Fluo-8 calcium fluorescence; 100% = response to 87 µM carbachol; 220,000 tested, 0.18% active; activation, % at 3 µM; AID 1424;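 active means activation above its plate's cutoff, the mean activation of test wells on that plate plus 3 SD, cut at about 19% in these data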;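 further: 0% = DMSO alone and 100% = 87 µM carbachol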
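Control set: carbachol 87 µM as high control, DMSO as low control; system: HEK293 stable line with zebrafish TRPN1-YFP; read-out: % activation versus carbachol response; detection: intracellular calcium fluorescence with Fluo-8; doses: single test compound dose, 3 µM nominal, 0.3% DMSO; schedule: dye 1 h 37 °C plus 30 min RT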
CHO parental Ca: signal in parental CHO cells, OX1R antagonist counter-screen | parental CHO-K1, ATP-induced calcium, Fluo-8 fluorescence | inhibition, % at 5.6 µM | 330,000 tested, 0.63% active | AID 463079;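 active means inhibition above that plate's mean sample inhibition plus 3 SD, cut at about 26% in these data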;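 further: 0% = ATP-challenged DMSO wells and 100% = DMSO wells without ATP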
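Material – parental CHO cells · Reagent – ATP stimulus · Compound – single nominal dose of 5.6 µM per compound · Detection – Fluo-8 fluorescence · Read-out basis – percent inhibition of calcium signal · Controls – ATP-challenged DMSO wells low, unchallenged DMSO wells high · Repeats – no replicates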
OX1R antag-1: human HCRTR1 antagonism | O43613 | CHO/OX1R cells, Fluo-8 calcium fluorescence, orexin A | inhibition, % at 5 µM | 330,000 tested, 0.43% active;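 active means inhibition above its plate's threshold, mean inhibition of all tested compounds on the plate plus 3 SD, cut at about 37% in these data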;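 further: 0% = orexin A challenge wells and 100% = SB-334867-A antagonist wells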
Target sequence (O43613 whole entry, looked up): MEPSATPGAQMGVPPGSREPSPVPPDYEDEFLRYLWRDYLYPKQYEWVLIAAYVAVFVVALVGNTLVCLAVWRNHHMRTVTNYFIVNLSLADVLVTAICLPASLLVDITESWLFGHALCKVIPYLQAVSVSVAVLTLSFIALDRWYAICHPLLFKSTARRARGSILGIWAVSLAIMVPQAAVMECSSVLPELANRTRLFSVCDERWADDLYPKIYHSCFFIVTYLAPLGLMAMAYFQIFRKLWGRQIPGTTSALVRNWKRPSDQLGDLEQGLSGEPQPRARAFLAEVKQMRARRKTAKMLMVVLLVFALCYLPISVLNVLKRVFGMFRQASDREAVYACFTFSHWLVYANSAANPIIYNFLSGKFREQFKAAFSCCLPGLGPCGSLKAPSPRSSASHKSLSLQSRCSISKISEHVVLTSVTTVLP
OX1R antag-2: blocks the human orexin 1 receptor | OX1R-expressing cells, FRET antagonist read-out | inhibition, % at 6.6 µM | 330,000 tested, 1.8% active; in the data active means inhibition mostly above about 38%, no sharp cut-off; inactive means mostly below about 40%;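 further: 0% = agonist challenge alone and 100% = reference antagonist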
* = called active by the depositor. This is a sample that favours compounds with a hit; in the whole collection about 2.5% have one here.

What do the screens show for `S=c1[nH]nc(Cc2c[nH]c3ccccc23)o1`?
TRPML3 agonist: 0; TRPN1 ag: 0; CHO parental Ca: -5; OX1R antag-1: -18; OX1R antag-2: 1

Results for O=C1c2cccc3cccc(c23)C(=O)N1c1nccs1 ?
TRPML3 agonist: 1; TRPN1 ag: 1; CHO parental Ca: -1; OX1R antag-1: -17; OX1R antag-2: 30

How did Cc1nc(SC2CC(=O)N(c3ccccc3)C2=O)n[nH]1 (centres undefined) do in these assays?
TRPML3 agonist: 1; TRPN1 ag: 1; CHO parental Ca: -2; OX1R antag-1: 0; OX1R antag-2: -4

Results for C=CCN1C(=O)c2ccc(C(=O)N3CCN(S(=O)(=O)c4ccc(C(C)C)cc4)CC3)cc2C1=O ?
CHO parental Ca: -5; OX1R antag-1: -37; OX1R antag-2: 21

What do the screens show for `Cc1ccc(C)n1-c1ccc(C(=O)NN)s1`?
TRPML3 agonist: 0; TRPN1 ag: -2; CHO parental Ca: 11; OX1R antag-1: -3; OX1R antag-2: 11

Results for O=C(COC(=O)CCc1ccc(S(=O)(=O)N2CCOCC2)cc1)Nc1ccccc1[N+](=O)[O-] ?
CHO parental Ca: -15; OX1R antag-1: -14; OX1R antag-2: 12

Results for Cc1ccccc1-n1c(=O)c(C#N)cc2c(=O)n3ccccc3nc21 ?
TRPML3 agonist: -1; TRPN1 ag: -1; CHO parental Ca: -12; OX1R antag-1: -9; OX1R antag-2: 49*

Results for CSc1cccc(NC(=O)Cn2cnc(S(=O)(=O)N3CCCC3)c2)c1 ?
CHO parental Ca: 3; OX1R antag-1: 9; OX1R antag-2: 13

What do the screens show for `O=S(=O)(/N=C(/Nc1cccc2ccccc12)c1ccccc1)c1ccc(F)cc1`?
CHO parental Ca: -20; OX1R antag-1: -23; OX1R antag-2: 20

Results for Fc1ccc(CCNC(=S)Nc2ccc(F)c(Cl)c2)cc1 ?
TRPML3 agonist: 7; TRPN1 ag: 12; CHO parental Ca: 32*; OX1R antag-1: 30; OX1R antag-2: 65

Results for O=C1c2ccccc2-c2nccnc21 ?
TRPML3 agonist: 1; TRPN1 ag: 0; CHO parental Ca: -4; OX1R antag-1: -8; OX1R antag-2: 111*

What do the screens show for `CN1CCN(C(=O)c2cc([N+](=O)[O-])cc([N+](=O)[O-])c2)CC1`?
CHO parental Ca: 10; OX1R antag-1: -12; OX1R antag-2: 63*

How did O=C1c2cc(CO)cc(O)c2C(=O)c2c(O[C@@H]3OC(CO)[C@@H](O)[C@@H](O)[C@@H]3O)cccc21 (some centres undefined) do in these assays?
CHO parental Ca: -6; OX1R antag-1: -10; OX1R antag-2: 73*

Results for COc1cc(NS(=O)(=O)c2ccc(C)cc2C)cc(OC)c1OC ?
TRPML3 agonist: 0; TRPN1 ag: 2; CHO parental Ca: 51*; OX1R antag-1: 30; OX1R antag-2: 28

What do the screens show for `COc1ccccc1NC(=O)c1c(Nc2ccccc2F)sc(C(=O)Nc2cccc(Cl)c2)c1N`?
TRPML3 agonist: 2; TRPN1 ag: 4; CHO parental Ca: 42*; OX1R antag-1: 37; OX1R antag-2: 16

What do the screens show for `Cc1ccc(S(=O)(=O)CCC(=O)OC(C)C(=O)NC2CCCCC2C)cc1` (centres undefined)?
CHO parental Ca: -3; OX1R antag-1: -17; OX1R antag-2: 0

What do the screens show for `O=C(NCC1COc2ccccc2O1)C1CCCN(S(=O)(=O)c2cccc3cccnc23)C1` (centres undefined)?
TRPML3 agonist: 1; TRPN1 ag: 0; CHO parental Ca: -15; OX1R antag-1: -24; OX1R antag-2: 56*

Results for CC(=O)NC(NC(=S)Nc1ccc(S(N)(=O)=O)cc1)C(Cl)(Cl)Cl (centres undefined) ?
TRPML3 agonist: 0; TRPN1 ag: -2; CHO parental Ca: 11; OX1R antag-1: -16; OX1R antag-2: 22

How did Cc1nc(C(=O)O)nn1-c1ccc([N+](=O)[O-])cc1 do in these assays?
TRPML3 agonist: 1; TRPN1 ag: -1; CHO parental Ca: -3; OX1R antag-1: 7; OX1R antag-2: 46*

Results for CN(C(=O)CSc1nc2ccccc2n1C)C1CCS(=O)(=O)C1 (centres undefined) ?
CHO parental Ca: -3; OX1R antag-1: -15; OX1R antag-2: -2

How did CCOc1ccc(S(=O)(=O)Nc2ccccc2C(=O)Nc2ccccc2N2CCOCC2)cc1 do in these assays?
TRPML3 agonist: 0; TRPN1 ag: 0; CHO parental Ca: 0; OX1R antag-1: -3; OX1R antag-2: 7

How did Cc1cccc(C(=O)OC(C)C(=O)Nc2ccc(S(=O)(=O)Nc3ncccn3)cc2)c1C (centres undefined) do in these assays?
CHO parental Ca: -6; OX1R antag-1: -2; OX1R antag-2: 12

Results for O=C(COc1ccc2ccccc2c1)Nc1ccc(Cc2ccncc2)cc1 ?
TRPML3 agonist: 2; TRPN1 ag: 5; CHO parental Ca: 24; OX1R antag-1: 59*; OX1R antag-2: 35

How did CCOc1ccccc1/C=N/N1CCN(Cc2ccccc2)CC1 do in these assays?
CHO parental Ca: -7; OX1R antag-1: -9; OX1R antag-2: 9

Results for O=C(CCCCCN1C(=O)c2cccc3cccc(c23)C1=O)NC1CCS(=O)(=O)C1 (centres undefined) ?
TRPML3 agonist: 1; TRPN1 ag: 2; CHO parental Ca: -22; OX1R antag-1: -19; OX1R antag-2: 60

How did NC1=C(c2ccccc2)C(=O)NC1=O do in these assays?
CHO parental Ca: -15; OX1R antag-1: -15; OX1R antag-2: 40*

What do the screens show for `O=[N+]([O-])c1ccc(Nc2ccccn2)c([N+](=O)[O-])c1`?
TRPML3 agonist: 1; TRPN1 ag: 0; CHO parental Ca: -2; OX1R antag-1: -13; OX1R antag-2: 36*

How did Cc1cccn2c(=O)c3cc(C(=O)NC4CCCC4)c(=N)n(CCCN4CCOCC4)c3nc12 do in these assays?
CHO parental Ca: -19; OX1R antag-1: -19; OX1R antag-2: 36

How did COc1cc(NC(=O)c2cc(-c3cccc(O)c3)on2)cc(OC)c1OC do in these assays?
TRPML3 agonist: 0; TRPN1 ag: 1; CHO parental Ca: -4; OX1R antag-1: -14; OX1R antag-2: 38*

Results for O=C(COC(=O)c1ccccc1C(=O)OCC(=O)NCCc1c[nH]c2ccccc12)NCCc1c[nH]c2ccccc12 ?
CHO parental Ca: 29; OX1R antag-1: 58*; OX1R antag-2: 68*

How did CN1CC(=O)N(CC(=O)NC2CCCCC2)C1=O do in these assays?
CHO parental Ca: -10; OX1R antag-1: -20; OX1R antag-2: 5

Results for CC(OC(=O)c1cc2ccccc2cc1O)C(=O)Nc1ccc(S(N)(=O)=O)cc1 (centres undefined) ?
TRPML3 agonist: 1; TRPN1 ag: 2; CHO parental Ca: 21; OX1R antag-1: 5; OX1R antag-2: 6

How did CC(C)(C)OC(=O)NCCCCCc1cn([C@@H](CO)C(=O)NCCCCCCCCCCC(=O)N2CCN(C(=O)OC(C)(C)C)CC2)nn1 do in these assays?
CHO parental Ca: 96*; OX1R antag-1: 74*; OX1R antag-2: 71*

Results for O=C(O)c1ccc(Nc2ccc3nonc3c2[N+](=O)[O-])cc1 ?
CHO parental Ca: -7; OX1R antag-1: 9; OX1R antag-2: 57*

Assay outcomes: PubChem BioAssay, The Scripps Research Institute Molecular Screening Center
